Source: PubChem BioAssay
Diaph inh CS: diaphorase inhibition or chemical oxidation counter-screen | 0.69% of 190,000 active | diaphorase resazurin-to-resorufin fluorescence, NADH, 16 min; bacterial (C. kluyveri) enzyme, not human | AID 1217 | inhibition, % at 20 µM;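 active = primary screen inhibition at 20 µM above a set limit, cut at about 50% in these data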
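Test system: diaphorase enzyme from Clostridium kluyveri; amount: diaphorase at 0.14 U/mL in enzyme working solution; detection: fluorescence of resorufin formed from resazurin, Ex 544/Em 590 nm; times: reaction incubation of 16 min at room temperature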
Diaph act CS: activates diaphorase or chemically reduces, flagging diaphorase assay artifacts; Diaphorase/resazurin coupled assay, resorufin fluorescence, 16 min; hits give high values; 1 = vehicle wells, 0 = NADH-free wells; activation factor at 20 µM; 0.005% of 190,000 active; AID 1229;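 active = diaphorase activity raised at least twofold by the compound at 20 µM; inactive = activation factor below 2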
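Assay system: bacterial diaphorase enzyme (C. kluyveri) / Input: enzyme 0.07 U/mL final / Medium: 50 mM HEPES pH 7.4 with 4.542 mM MgCl2, 0.005% Tween 20 / Doses: single compound dose of 20 µM, 1% DMSO final / Incubation: 16 min enzyme reaction, ambient temperature / Signal: fluorescence, excitation 544 nm and emission 590 nm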
ROMK primary: modulates human ROMK potassium channel activity. P48048. Tet-inducible ROMK, thallium flux fluorescence; actives lie on both sides. 2% of 130,000 active. B-score at 10 µM. AID 1918;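 active = signal ratio slope over the read window, or its plate-corrected B-score, at least 3 SD from the plate mean, either direction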;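 note: B-score of the F/F0 ratio slope over 7 to 12 s after thallium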
G6PDH CS: counter-screen for G6PDH assay hits: L. mesenteroides G6PDH inhibition. Purified L. mesenteroides G6PDH, diaphorase/resazurin coupled fluorescence, 45 min. inhibition, % at 5 µM. 0.12% of 200,000 active; in the data active = inhibition above about 50%
PMI activator: phosphomannose isomerase (human) activation; purified human PMI, coupled resazurin fluorescence, 20 min; hits give high values; 1 = vehicle control, 0 substrate-free wells; activation factor at 20 µM; 0.005% of 190,000 active; AID 1214;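 active = activation factor of 2 or more at 20 µM, relative to plate controls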
Target sequence (P34949 whole entry, looked up): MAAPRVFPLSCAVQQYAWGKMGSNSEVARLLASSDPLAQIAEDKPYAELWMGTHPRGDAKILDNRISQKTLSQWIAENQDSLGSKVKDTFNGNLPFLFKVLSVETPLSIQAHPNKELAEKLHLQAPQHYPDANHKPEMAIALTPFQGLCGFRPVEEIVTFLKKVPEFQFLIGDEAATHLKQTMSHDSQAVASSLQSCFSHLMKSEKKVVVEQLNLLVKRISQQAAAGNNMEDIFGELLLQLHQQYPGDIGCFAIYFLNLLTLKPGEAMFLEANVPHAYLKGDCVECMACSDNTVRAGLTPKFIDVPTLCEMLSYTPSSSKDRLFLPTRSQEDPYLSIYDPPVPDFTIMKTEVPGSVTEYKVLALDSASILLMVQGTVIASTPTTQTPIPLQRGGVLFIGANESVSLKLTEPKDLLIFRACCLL
PMI act satM6P: increases human PMI activity with near-saturating mannose 6-phosphate; 0.34% of 190,000 active; AID 1216; activation factor at 20 µM; coupled PMI enzyme assay, resazurin fluorescence, 20 min; hits give high values; 1 = untreated enzyme, 0 = substrate-free blank;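 active = activation factor of 2 or more at 20 µM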
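test system = human PMI in coupled enzyme assay | medium = HEPES-buffered pH 7.4 with magnesium and detergent | also added = 1.0 mM mannose-6-phosphate substrate with 0.22 mM NADP+ | compound = 20 µM single dose | times = 20 min incubation at room temperature | measured by = resorufin fluorescence (Ex 544/Em 590 nm) from resazurin via diaphorase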
ROMK hit retest: retested hit modulating human ROMK potassium channel | shares compounds with ROMK primary | ROMK thallium flux, fluorescence ratio; hits give low values | normalized thallium flux (F/F0 slope) at 10 µM | 54% of 3,000 active | AID 1917;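 active = Flux at 10 µM at least 3 SD below or above vehicle control mean in one or both replicates; inconclusive = no clear call, values can overlap the other calls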
Each line names hits and unclear results; the compound was inactive in the other large screens (follow-up assays come after a bar, where shown). Compounds with a hit are over-represented: about 2.2% of the library has one in this group of screens.

Cc1ccc(NC(=O)c2ccc(Nc3ccccc3F)nc2)cc1	ROMK primary 2.7 | ROMK hit retest inactive
Cc1ccccc1NC(=O)N1CCN(c2ncccn2)CC1	none
CCn1nnc(NC(=O)C(c2ccccc2)c2ccccc2)n1	ROMK primary -7.3 | ROMK hit retest inactive
O=C(CSc1ccc(-c2ccncc2)nn1)c1ccccc1	none (no result: ROMK primary)
Cc1cccc(NC(=O)CN2C(=O)S/C(=C\c3ccc(-c4cccc(C(=O)O)c4C)o3)C2=O)c1	none
Cc1cc(C)nc(/N=C(\N)Nc2cccc(OCc3ccccc3)c2)n1	none (no result: Diaph inh CS, Diaph act CS, ROMK primary, G6PDH CS, PMI activator, PMI act satM6P) | ROMK hit retest 0.0553
CCOC(=O)c1c(C)[nH]c(C)c1C(=O)COC(=O)c1cc(OC)c(OC)cc1OC	none
COC(=O)/C=C1\SC(=NC(=O)c2cccc(Cl)c2)NC1=O	none (no result: ROMK primary) | ROMK hit retest 0.052
C/C(CC1(O)C(=O)N(C)c2ccccc21)=N\O (centres undefined)	none
O=S(=O)(Nc1nc2ccccc2nc1-[n+]1cccc(N=C([O-])c2ccccc2Cl)c1)c1ccccc1	none (no result: Diaph inh CS, Diaph act CS, ROMK primary, G6PDH CS, PMI activator, PMI act satM6P) | ROMK hit retest 0.053
COc1ccccc1-c1cc(-c2cc(Cl)ccc2O)n[nH]1	none | ROMK hit retest inconclusive
COc1ccc(C=O)cc1COc1c(F)c(F)cc(F)c1F	ROMK primary 3.9 | ROMK hit retest inactive
O=C(Nc1ccc(N2CCCC2)c(S(=O)(=O)Nc2cccc(C(F)(F)F)c2)c1)c1cccs1	none (no result: ROMK primary)
COc1cccc(Oc2nnnn2-c2ccccc2)c1	none
CCC1Oc2ccc(C)cc2N(CC(=O)N(Cc2ccc(C)o2)C2CCCC2)C1=O (centres undefined)	ROMK primary -4.3 | ROMK hit retest 0.065
CCOC(=O)CN1C(=O)CSc2ccc(S(=O)(=O)N3CCCC3)cc21	none (no result: Diaph inh CS, Diaph act CS, G6PDH CS, PMI activator, PMI act satM6P)
CCOC(=O)/C(=N\O)C1=NC(C)(C)Cc2ccccc21	none
COc1ccc(OC)c(NC(=O)c2sc3nc(Cc4ccccc4)cc(C(F)(F)F)c3c2N)c1	ROMK primary -4.2 | ROMK hit retest 0.033
COc1ccc(-n2c(C)c([N+](=O)[O-])c3ccc(O)c(CN(C)C)c32)cc1	none (no result: ROMK primary) | ROMK hit retest 0.033
O=C1NC(=O)/C(=C\c2ccc(N3CCOCC3)o2)N1	ROMK primary -3.6 | ROMK hit retest inconclusive
CCCC[n+]1ccn(C2=C([O-])c3ccccc3C(=O)/C2=N\S(=O)(=O)c2ccc(Br)cc2)c1	none
CCc1cc2c(NCc3ccco3)ncnc2s1	ROMK primary -3.9 | ROMK hit retest inactive
Cc1cc(C)cc(NC(=S)Nc2cccc3cnccc23)c1	none
COc1ccc(O)c(/C=N/n2c(-c3ccco3)csc2=Nc2cccnc2)c1	none (no result: ROMK primary)
CCn1c(/C=C/Nc2ccccc2)[n+](CC)c2ccc(Cl)cc21	ROMK primary -3.2 | ROMK hit retest inconclusive
Cc1ccc(NC(=O)c2ccc(NCc3ccc(F)cc3)nc2)cc1	none
O=C(Nc1ccccc1)Nc1snnc1C(=O)Nc1cccc(O)c1	none
CNC(=S)NNC(=O)c1sc(-c2cc(C)on2)nc1C	none (no result: Diaph inh CS, Diaph act CS, G6PDH CS, PMI activator, PMI act satM6P)
COc1ccc(C=O)cc1Cn1ccnc1C	ROMK primary -7.2 | ROMK hit retest inactive
CCCC1(C(=O)OC)NC(c2cccc(F)c2)C2C(=O)N(CC)C(=O)C21 (centres undefined)	none (no result: ROMK primary) | ROMK hit retest inactive
COc1cc(CNCCc2ccc(S(N)(=O)=O)cc2)ccc1OCc1ccc(Cl)cc1	ROMK primary -2.6 | ROMK hit retest 0.058
O=C(Nc1nccs1)Oc1ccccc1	none
OCC1(CCc2ccccc2)CCN(Cc2cc(Cl)ccc2O)CC1	none
COc1ccc(-c2nnnn2-c2ccc(F)cc2F)cc1	ROMK primary -3.3 | ROMK hit retest inconclusive
COc1ccc(NC(=O)CSc2nnc(-c3cccs3)n2C)cc1OC	none
COc1ccc(-c2c[n+](CC(=O)OC3CC(C)CCC3C(C)C)c3n2CCC3)cc1 (centres undefined)	none (no result: ROMK primary) | ROMK hit retest 0.0507
CCOc1ccc(/C=N/NC(=O)c2cc(-c3cccn3C)n[nH]2)cc1	none
COCC1CCCN(Cc2nc(Cc3ccccc3)no2)C1 (centres undefined)	ROMK primary 0.57 | ROMK hit retest inactive
Cc1cccc(N/N=C(\C(N)=O)C2=NC(C)(C)Cc3ccccc32)c1	ROMK primary -3.05 | ROMK hit retest 0.0588
C=CCNc1sc(C(=O)c2ccc(Br)s2)c(N)c1C#N	ROMK primary -3.6 | ROMK hit retest 0.056
O=[N+]([O-])c1cc(C(F)(F)F)ccc1NC1CCN(Cc2ccccc2)CC1	none (no result: Diaph inh CS, Diaph act CS, G6PDH CS, PMI activator, PMI act satM6P)
Cc1ccc(S(=O)(=O)NC(CC(=O)NCC2CCCO2)c2ccccc2)cc1 (centres undefined)	none
CC(C)(C)N(NC(=O)Nc1ccc(Cl)c(Cl)c1)C(=O)c1ccccc1	none (no result: ROMK primary) | ROMK hit retest inactive
CNC(=O)c1[nH]cnc1C(=O)Nc1ccc(OC)cc1	ROMK primary 3.4 (no result: Diaph inh CS, Diaph act CS, G6PDH CS, PMI activator, PMI act satM6P) | ROMK hit retest inactive
COC(=O)c1[nH]c2ccc(F)cc2c1NS(=O)(=O)c1ccc(OC)cc1	none | ROMK hit retest inactive
O=C(COc1ccc([N+](=O)[O-])cc1)Nn1cnnc1	none
COc1cc(C)c(Cl)cc1S(=O)(=O)NC1CC(C)(C)NC(C)(C)C1	ROMK primary -6.41 | ROMK hit retest 0.052
CC1(C)CC(Nc2ccc(C(F)(F)F)cc2[N+](=O)[O-])CC(C)(C)N1	ROMK primary -2.6 | ROMK hit retest 0.055
Cc1ccc(-n2cccn2)c(CN2CCC(CO)(CCc3ccccc3)CC2)c1	ROMK primary -3.29 | ROMK hit retest 0.061
Cc1[nH]c(=O)[nH]c(=O)c1/C=N/NC(=O)[C@H](C)N	none (no result: Diaph inh CS, Diaph act CS, G6PDH CS, PMI activator, PMI act satM6P)
CC(C(=O)NN=C(c1ccccc1)c1ccccc1)N1CCOCC1 (centres undefined)	none
COC(=O)[C@@]1(Cc2ccc(OC)cc2)[C@H]2c3cc(C(=O)N4CCCC4)n(Cc4ccc(OC)c(OC)c4)c3C[C@H]2CN1C(=O)c1ccccc1	none
COc1cc(C(=O)NC(C)c2cnn(-c3ccccc3C)c2C)cc(OC)c1OC (centres undefined)	none (no result: Diaph inh CS, Diaph act CS, PMI activator, PMI act satM6P)
CCCN1C(=O)c2cc(C(=O)Nc3ccc(OC)cc3OC)ccc2C1Nc1ccc(OC)cc1OC (centres undefined)	ROMK primary -3.66 | ROMK hit retest inconclusive
CC(=O)c1sc(NC(=O)c2cc(=O)c3ccccc3o2)nc1C	ROMK primary 2.9 | ROMK hit retest inactive
COc1ccc(CN(C2CCCCC2C)S(=O)(=O)c2ccc(S(=O)(=O)N(C)C)cc2)cc1OC (centres undefined)	none (no result: ROMK primary) | ROMK hit retest inactive
CC(C)(C)N(NC(=O)Nc1ccc(F)cc1)C(=O)c1ccccc1	none (no result: ROMK primary)
